Calls of active or inactive are those of the source. The rule behind the calls is not given here.
Columns and labels:
Platelet = test: Antiplatelet activity against human platelet rich plasma assessed as inhibition of ADP-induced platelet aggregation up to 5 mM incubated for 2 mins prior to ADP-challenge; type: functional
In short: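 PRP came from citrated venous blood of aspirin-free human volunteers (200g, 20 min, RT), at 4-6 x 10^8 platelets/mL, with PPP as blank. Compound sodium salts, 50 mM in 0.1 M Na2CO3, were added as 0.01-0.05 mL to 0.5 mL of stirred PRP at 37 °C, 2 min before ADP. Aggregation was induced by 0.01 mL of 1 mM ADP and followed 2-3 min by aggregometer.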

Homo sapiens = species: Homo sapiens; test: Activity at prostaglandin synthetase in ADP-induced human platelet rich plasma assessed as malondialdehyde formation up to 5 mM by spectrophotometric analysis
In short: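 After ADP aggregation, PRP (compound salts added 2 min pre-ADP) was held a further 27 min at 37 °C unstirred. Samples were quenched in 20% trichloroacetic acid/0.6 M HCl and centrifuged. Supernatant was heated 15 min in boiling water with 0.12 M thiobarbiturate (Tris, pH 7.0), then read at A533. MDA = PRP minus PPP signal; recovery was 75-80%.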

Ovis aries [1] = species: Ovis aries; test: Reversible inhibition of cyclooxygenase in sheep seminal vesicles
In short: (§1)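 Cyclooxygenase O2-electrode assay was run with 0.5 uM hematin in Tris-Cl pH 8.5 with 0.67 mM phenol. Inhibitor was preincubated with enzyme for progressively longer periods, up to 12 min. Degree of inhibition was compared across preincubation times to test for irreversible inactivation.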

Ovis aries [2] = species: Ovis aries; test: Irreversible inactivation of cyclooxygenase-mediated cyclooxygenation of arachidonic acid in sheep seminal vesicles up to 12 mins; in short: as §1
[3] = biological target: seed linoleate 13S-lipoxygenase-1 (Glycine max) (UniProt P08170); test: Activity at soybean lipoxygenase assessed as oxygen consumption
Ovis aries [4] = species: Ovis aries; test: Activity at cyclooxygenase in sheep seminal vesicles assessed as oxygen consumption in presence of hematin
In short: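 Cyclooxygenase purified from seminal vesicles was supplemented with 0.5 uM hematin. Fatty acid came from a 9 mM heptane stock, dried under N2 just before use and resuspended in 0.1 M Tris-Cl pH 8.5 with 0.67 mM phenol. O2 uptake was read by oxygen electrode in 3-mL chambers. Arachidonic acid was run alongside as control substrate.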

[5] = Competitive inhibition of cyclooxygenase-mediated cyclooxygenation of arachidonic acid in sheep seminal vesicles by Dixon plot analysis; parameters: species or system Ovis aries
In short: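 Seminal vesicle cyclooxygenase was used with 0.5 uM hematin in 0.1 M Tris-Cl pH 8.5 containing 0.67 mM phenol. Activity was followed as O2 consumption by oxygen electrode in 3-mL chambers, with arachidonic acid as substrate. Ki was derived by Dixon graphical method from eight assays.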

SMILES	inhibition (Platelet)	Activity (Homo sapiens)	inhibition (Ovis aries [1])	Activity (Ovis aries [2])	Activity [3]	Activity (Ovis aries [4])	Ki [5] [nM]
CCCCC/C=C\C/C=C\C/C=C\CCCCCCC(=O)O	Active	Active	–	–	–	–	–
CCCCC/C(C)=C\C/C=C\C/C=C\CCCCCCC(=O)O	Active	inactive	Active	inactive	Active	inactive	2000
CCCCC/C=C\C/C=C\C/C=C\C/C=C\CCCC(=O)O	–	–	–	–	–	Active	–

— ChEMBL document CHEMBL3272161, “Synthesis of prostaglandin synthetase substrate analogues. 2. (8Z,11Z,14Z)-15-Methyl-8,11,14-eicosatrienoic acid” (J Med Chem, 1977)
